The record followed here is ChEMBL document CHEMBL1154491, “Synthesis, structure, antimicrobial and antioxidant investigations of dicoumarol and related compounds” (Eur J Med Chem, 2008).

Molecules are shown by their SMILES. Converted amounts (≈) assume the structure as drawn. The source made the active and inactive calls. The rule behind the calls is not given here.

Series [1] can be described thus: Antioxidant activity assessed as ABTS radical scavenging activity by TEAC method. Format: functional. The essentials:
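The ABTS radical cation was diluted in PBS, pH 7.4, to an absorbance of 0.70 ± 0.02 at 734 nm at 37 °C. Graded dilutions of compound were added, and absorbance was read at 5, 10, 15 and 20 min after addition.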

The subject of series [2] is Staphylococcus epidermidis. The series can be described thus: Antimicrobial activity against 1.6X10'-3 cfu/ml Staphylococcus epidermidis ATCC 12228 after 1 to 4 days. The format is functional. The essentials: (§1)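 Compounds were dissolved in acetone (10 mg/mL stock) and diluted with culture medium into serial dilutions. Tests used Mueller-Hinton broth with 1% Tween 20, incubated aerobically at 36 ± 1 °C for 1–4 days alongside duplicate blanks. Growth was scored by turbidimetry or by plating on agar, and MIC was recorded.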

A further series deals with Mus musculus. Briefly: Acute toxicity in mouse at 2 g/kg. The conditions noted are these: in vivo.
For the next series, the system named is Staphylococcus aureus. Briefly: Antimicrobial activity against 1.5X10'-3 cfu/ml Staphylococcus aureus ATCC 6538 after 1 to 4 days. The format is functional. A digest of the protocol: as §1
The test system of a further series is Cutibacterium acnes. Briefly: Antimicrobial activity against 1X10'-3 cfu/ml Propionibacterium acnes ATCC 11827 after 1 to 4 days. Format: functional. The essentials: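 Compounds were taken from an acetone stock (10 mg/mL), diluted in culture medium and set up as serial dilutions with duplicate blanks. After 1–4 days of incubation, bacterial growth was estimated by turbidimetry or agar plating to give the MIC.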

Usually MIC stands for the least concentration at which growth counts as inhibited. A low value points to greater potency.

As for `O=c1c(C(c2ccccc2)c2c(O)oc3ccccc3c2=O)c(O)oc2ccccc12`, the outcome in series [1] was Active.
On the same count and under the same terms, under `COc1cc(C(c2c(O)oc3ccccc3c2=O)c2c(O)oc3ccccc3c2=O)cc(OC)c1OC` stands “Active”.
For the compound `O=c1oc2ccccc2c(O)c1C(c1cccc(O)c1O)c1c(O)c2ccccc2oc1=O`, the MIC in series [2] came out at 1.9 µg/mL (≈ 4.28 µM); against Staphylococcus aureus, 6.5 µg/mL (≈ 14.6 µM); against Cutibacterium acnes, 0.5 µg/mL (≈ 1.13 µM). Besides, the Activity entry in the series with Mus musculus is given as “Non-toxic”. The outcome in series [1] was Active.
`Cc1ccc(C(c2c(O)c3ccccc3oc2=O)c2c(O)c3ccccc3oc2=O)cc1`: the Activity result in the series on Mus musculus was “Non-toxic”. Besides, the outcome in series [1] was Active.
The corresponding values for `COc1ccc(C(c2c(O)c3ccccc3oc2=O)c2c(O)c3ccccc3oc2=O)cc1` are “Non-toxic” and “Active”.
Consider `O=c1c(C(c2ccc([N+](=O)[O-])cc2)c2c(O)oc3ccccc3c2=O)c(O)oc2ccccc12`, for which the MIC in series [2] worked out at 1.3 µg/mL (≈ 2.84 µM); in the series with Staphylococcus aureus, 3.7 µg/mL (≈ 8.09 µM); in the series with Cutibacterium acnes, 0.5 µg/mL (≈ 1.09 µM). Besides, the Activity result with Mus musculus is “Non-toxic”. Also, the outcome in series [1] was Active.
Regarding `O=c1c(C(c2ccc(C(c3c(O)oc4ccccc4c3=O)c3c(O)oc4ccccc4c3=O)cc2)c2c(O)oc3ccccc3c2=O)c(O)oc2ccccc12`, in the series on Mus musculus, the Activity entry is “Non-toxic”. In addition, the outcome in series [1] was Active.
As for `O=c1oc2ccccc2c(O)c1C(c1cc([N+](=O)[O-])ccc1O)c1c(O)c2ccccc2oc1=O`, the outcome in series [1] was Active.
